The text below walks through data of PubChem BioAssay AID588789 (The Scripps Research Institute Molecular Screening Center, 2011).

This assay deals with Platelet-activating factor acetylhydrolase (Mus musculus) (UniProt Q60963). In words: in vivo mouse pPAFAH activity blockade – gel-based competitive ABPP, fluorescence, in vivo study, late-stage follow-up (AID 588789). To be noted: mouse oral dosing, brain membrane gel ABPP, HT-01; 50 mg/kg oral dose, 4 h; stronger effect = higher value. The method in brief: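 Assay system: mouse brain membrane proteome after oral dosing; buffer or medium: Dulbecco's PBS (DPBS); schedule: 4 h dosing-to-sacrifice, then 30 min probe labelling, 37 °C; technique: SDS-PAGE followed by in-gel fluorescence scan of pPAFAH band; evaluation: % inhibition from band density versus vehicle; benchmarks: vehicle mice high, gel background low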
Sequence of Platelet-activating factor acetylhydrolase (Mus musculus) (Q60963 whole entry, looked up): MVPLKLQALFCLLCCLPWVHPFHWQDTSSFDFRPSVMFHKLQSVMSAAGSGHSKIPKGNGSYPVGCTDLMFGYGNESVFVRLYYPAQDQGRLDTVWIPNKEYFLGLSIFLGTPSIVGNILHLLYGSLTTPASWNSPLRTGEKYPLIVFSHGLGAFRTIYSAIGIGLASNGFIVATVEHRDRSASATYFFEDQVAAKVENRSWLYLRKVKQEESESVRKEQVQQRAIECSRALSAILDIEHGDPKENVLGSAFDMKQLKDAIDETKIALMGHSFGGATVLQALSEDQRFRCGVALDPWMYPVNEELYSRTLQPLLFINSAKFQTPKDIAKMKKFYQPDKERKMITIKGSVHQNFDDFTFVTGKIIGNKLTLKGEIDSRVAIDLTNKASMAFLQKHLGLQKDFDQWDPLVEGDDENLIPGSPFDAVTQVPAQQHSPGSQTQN

As usually defined, the inhibition is the drop in the measured response relative to a control, in per cent. `Cc1cc(N2CCN(C(=O)Oc3ccc(-c4ccccc4)cn3)CC2)c2ccccc2n1`: the inhibition is 86%.

On to `Cc1cc(N2CCN(C(=O)Oc3ccc(-c4ccccc4)cc3)CC2)c2ccccc2n1`, for which the inhibition is 63%.
